From PubChem
GALR2 antag – GALR2 antagonists in receptor-expressing cells, primary screen. Galanin receptor type 2 (Homo sapiens), O43603. antagonist mode. inhibition, % at 4 µM. hit rate 0.39% among 140,000. AID 828, 2007; in the data active = inhibition above about 27%;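 also: cells stimulated with galanin 1-16 at roughly its EC80; 0% = agonist challenge control and 100% = basal control without agonist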
Rev-RRE block – HIV-1 Rev-RRE binding inhibitors, primary screen, biochemical, FRET, protein-RNA interaction; Rev peptide-RRE RNA binding; P05866; AID 704, 2007; hit rate 0.79% among 97,000; inhibition, % at 8 µM;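 active = inhibition above the screen-wide mean plus 3 SD, cut at about 35% in these data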;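 also: 0% = median DMSO wells and 100% = median Neomycin B control wells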
Target sequence (P05866 whole entry, looked up): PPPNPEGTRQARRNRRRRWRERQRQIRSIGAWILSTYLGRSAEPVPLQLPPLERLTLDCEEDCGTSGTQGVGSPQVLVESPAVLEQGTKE
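Assay system: Rev peptide and RRE RNA, both fluorescently labelled; times: 5 min preincubation and 15 min binding, 25 °C; detection: FRET, ex 480 nm, em 540 and 671 nm; read-out basis: % inhibition from 671/540 nm acceptor-to-donor ratio, scaled between controls; benchmarks: DMSO low control, neomycin B high control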
S1P2 ag – S1P2 receptor agonists, primary screen, cell-based; Sphingosine 1-phosphate receptor 2 (Homo sapiens), O95136; S1P2-expressing cell line, agonist reporter read-out; activation, % at 4.5 µM; hit rate 0.46% among 97,000; AID 729, 2007; in the data active = activation above about 16%;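 also: 0% = vehicle low control and 100% = maximal reference agonist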
Target sequence (O95136 whole entry, looked up): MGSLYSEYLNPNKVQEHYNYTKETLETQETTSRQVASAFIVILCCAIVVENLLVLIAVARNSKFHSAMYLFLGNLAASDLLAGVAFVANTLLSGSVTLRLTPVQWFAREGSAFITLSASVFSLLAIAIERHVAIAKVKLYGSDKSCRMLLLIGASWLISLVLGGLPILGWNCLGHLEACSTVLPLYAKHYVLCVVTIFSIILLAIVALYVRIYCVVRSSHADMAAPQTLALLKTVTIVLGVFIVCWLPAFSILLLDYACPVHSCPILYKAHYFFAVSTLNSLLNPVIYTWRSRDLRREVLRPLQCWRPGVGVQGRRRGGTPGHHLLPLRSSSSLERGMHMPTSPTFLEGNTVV
GALR2 ag – GALR2 receptor agonists, primary screen, cell-based. GALR2-expressing cells, agonist activation read-out. Galanin receptor type 2 (Homo sapiens), O43603. hit rate 0.48% among 140,000. activation, % (concentration not given with the values). AID 803, 2007; in the data active = activation above about 5%, passing the limit was not always enough;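 also: 0% = vehicle buffer wells and 100% = reference agonist at full effect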
S1P2 antag – human S1P2 receptor antagonists, primary screen, cell-based; Sphingosine 1-phosphate receptor 2 (Homo sapiens), O95136; cell-based S1P2 antagonist assay, inhibition at 5 uM; inhibition, % at 5 µM; hit rate 0.21% among 97,000; AID 736, 2007; in the data active = inhibition above about 45%;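 also: CRE beta-lactamase reporter cells expressing human S1P2 stimulated with S1P; 0% = agonist at EC80 alone and 100% = agonist plus reference antagonist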
Active calls of the source: *; x = no result given; [ ] = another dose, or the depositor's remark. Sampled rows, rich in hits. Any-hit rate of the full collection: about 1.6%.

SMILES	GALR2 antag	Rev-RRE block	S1P2 ag	GALR2 ag	S1P2 antag
N#C/C(=C/c1ccc(N2CCCCC2)o1)C(=O)Nc1ccc(Cl)cc1	13	139*[fluorescence artefact?]	-8	-4	33
COc1ccccc1C1CN(c2ccccc2)N=C1c1cccs1 (stereo unspecified)	-2	11	33*	61*	-32
Nc1c(S(=O)(=O)c2ccccc2)c2nc3ccccc3nc2n1Cc1ccco1	7	43*	-2	0	0
CN(C)NC(=S)Nc1ccc2nc(-c3ccccn3)c(-c3ccccn3)nc2c1	-6	19	-5	0	2
Cc1ccc(/C=C2/NC(=O)N(Cc3ccc(Br)cc3)C2=O)o1	22	x	x	6.1*	x
Cc1ccc(S(=O)(=O)O/N=C2\CCCc3ccccc32)cc1	5	10	-6	-6	2
C=CS(=O)(=O)c1ccc(Oc2ccc(S(=O)(=O)C=C)cc2)cc1	91*	x	x	-3	x
CC(C)/C=C1\CC/C(=C\c2ccc(N(C)C)cc2)C1=O	-1	x	x	-1	x
Cc1ccc(N2C(=O)c3cccc4c(N5CCN(C)CC5)ccc(c34)C2=O)c2cccnc12	15	110*[fluorescence artefact?]	-6	1	19
COc1cc(C2C(C#N)=C(C)NC3=C2C(=O)c2ccccc23)cc(OC)c1OC (stereo unspecified)	31*	3	7	-2	-2
Cc1cccc(-n2c(=O)c(C#N)cc3c(=O)n4ccccc4nc32)c1	-15	23	39*	24*	-63
COC(=O)C1=C(C)N(CCc2cc(OC)c(OC)c(OC)c2)C(=O)N[C@H]1c1ccc(Br)cc1	-3	x	x	0	x
COc1ccc(N2C(=O)[C@@H]3[C@H](C2=O)[C@H]2c4ccccc4C=CN2[C@@H]3C(=O)Nc2ccccc2)cc1	-9	119*[fluorescence artefact?]	-2	-2	15
N#C/C(=C/c1ccc(N2CCOCC2)o1)c1nc2ccccc2[nH]1	12	136*[fluorescence artefact?]	-7	-1	-15
CCn1c(=O)c(C(=O)Nc2nc3ccccc3[nH]2)c(O)c2ccccc21	2	15	4	1	79*
NC(=O)c1cc2ccc(O)cc2oc1=NCc1ccccc1	-47	x	x	45*	x
Cc1ccccc1OCCn1cc(/C=C(\C#N)C(=O)NCc2ccco2)c2ccccc21	-5	x	x	1	x
CNC(=S)N(Cc1ccc(OC)cc1)C1CC(=O)N(c2ccc(Cl)cc2)C1=O (stereo unspecified)	-11	12	-6	-1	8
Cc1cc(C)nc(NN2C(=O)/C(=C/c3ccc(O)cc3)SC2=S)n1	1	58*	-5	-2	8
COc1ccc(/C=N/OCC(=O)NCc2cccs2)c(OC)c1	0	x	x	-1	x
CN=C(Nc1cc(Cl)ccc1Cl)SC1CC(=O)N(c2ccc(C(=O)OC)cc2)C1=O (stereo unspecified)	-9	6	-7	-2	-22
Cc1ccc(Cc2cnc(NC(=O)c3ccco3)s2)cc1	-4	10	-2	-2	-1
CCOC(=O)c1c(NC(=O)CSc2nnc(C)s2)sc2c1CCN(C)C2	2	40*	-2	-3	-2
Cc1ccc(CSCC(=O)NN=C2CCN(C)CC2)cc1	-4	x	x	0	x
C=CCOc1ccc(C2C(C(=O)c3cccs3)=C(O)C(=O)N2c2nnc(C)s2)cc1 (stereo unspecified)	-7	102*[fluorescence artefact?]	-7	0	-7
SMILES	GALR2 antag	Rev-RRE block	S1P2 ag	GALR2 ag	S1P2 antag
COc1ccc(N2CCN(c3ncnc4c3[nH]c3ccccc34)CC2)cc1	15	7	-3	0	63*
Nc1[nH]c(=S)[nH]c(=O)c1-c1ccccc1	7	139*[fluorescence artefact?]	0	-1	15
COc1ccc2c(C)cc(N3CCOCC3)nc2c1	-5	11	-6	-2	3
N#Cc1ccc(OCC(=O)OCC(=O)NCCC2=CCCCC2)cc1	10	x	x	-1	x
Nc1nnc(-c2cc3ccccc3oc2=O)s1	17	7	-8	-3	7
O=C(OCC(=O)N1CCc2ccccc2C1)c1cccc([N+](=O)[O-])c1	-9	x	x	2	x
CC(C)CC(COCc1ccc(F)cc1)N1CCN(C(=O)c2cccc(C(F)(F)F)c2)CCC1=O (stereo unspecified)	-7	x	x	-1	x
COc1ccc(C2C(C(=O)c3cccs3)=C(O)C(=O)N2c2nncs2)cc1 (stereo unspecified)	-6	102*[fluorescence artefact?]	-8	-2	6
NS(=O)(=O)c1ccc(N2N=C(c3ccccc3)CC2c2cccc(F)c2)cc1 (stereo unspecified)	-11	x	x	5.9*	x
CCOc1ccc2noc3c2c1C(=O)c1ccccc1-3	-6	133*[fluorescence artefact?]	-5	-3	-47
O=C(O)CCS(=O)(=O)c1nc(-c2cccs2)cc(C(F)(F)F)n1	3	1	-2	-2	12
COc1ccc(/C=C2\C(=O)N(c3nc(-c4ccc(Br)cc4)cs3)N=C2c2ccccc2)cc1	-8	5	0	-2	1
COC(=O)C1=CN(CCCN2CCCC2=O)C=C(C(=O)OC)C1c1cccs1	2	12	-1	4	8
CCCCSc1nnc(-c2ccccc2)c2ccccc12	2	x	x	1	x
O=C(CCSCc1ccc(Cl)cc1)NC1CCCC1	0	x	x	-1	x
Cn1c(=O)oc2cc(S(=O)(=O)Nc3ccc4c(c3)OCCO4)ccc21	9	38*	-5	-2	1
Cc1nn(-c2nc3ccccc3s2)c(N)c1-c1ccccc1	11	4	22*	-3	3
CCn1c(SCc2nc3ccccc3c(=O)[nH]2)nc2ccccc2c1=O	-8	3	15	2	-9
N#CC1(C#N)C2=C(CCCC2)NC(c2ccccc2)C1(C#N)C#N (stereo unspecified)	12	47*	0	-3	16
O=C1N/C(=C\c2ccc(N3CCOCC3)c(F)c2)C(=O)N1Cc1ccccc1	-4	-1	-4	-1	-7
COc1cccc(C2C(C(=O)Nc3ccccc3)=C(C)N=c3s/c(=C/c4ccc(OCC(=O)O)cc4)c(=O)n32)c1 (stereo unspecified)	13	x	x	1	x
COc1ccc(/C=C(\C#N)C(=O)OCC(=O)Nc2c(C)cccc2C(C)C)cc1	-4	x	x	0	x
COC(=O)NNC(=O)Cc1cccc2ccccc12	6	x	x	-1	x
COc1ccc2cc(/C=N/NC(=O)CN(c3ccccc3)S(=O)(=O)c3ccccc3)c(Cl)nc2c1	-2	x	x	6.5*	x
CC(C)C(c1nnnn1C(C)(C)C)N1CCC(Cc2ccccc2)CC1 (stereo unspecified)	-11	x	x	0	x
SMILES	GALR2 antag	Rev-RRE block	S1P2 ag	GALR2 ag	S1P2 antag
Cc1ccc(Nc2nc3ccccc3nc2-n2nc(C)cc2C)cc1	-4	25	20*	2	10
COc1ccc(/C=C/c2ccncc2)c2ccccc12	-13	141*[fluorescence artefact?]	3	-1	-33
CCO/C=C/C(O)(CNC(=O)c1ccc(C(C)(C)C)cc1)C(F)(F)F (stereo unspecified)	11	x	x	0	x
CC1(C)OC(=O)C(=NNc2ccc(Br)cc2)C(=O)O1	10	x	x	-2	x
CCOC(=O)c1ccc(NC(=O)c2ccccc2[N+](=O)[O-])cc1	0	x	x	-1	x
CC(C)c1ccc(/C=C2\CC/C(=C\C=N\N(C)C)C2=O)cc1	-7	46*	-2	-3	-16
